Measurements collected from several papers.
Target: Phosphatidylinositol 4,5-bisphosphate 3-kinase catalytic subunit gamma isoform (PIK3CG, Homo sapiens, UniProt P48736)

COc1cnc(Nc2cccc(S(N)(=O)=O)c2)nc1N1CCN(c2ccccc2)CC1
remaining binding (binding, competition with immobilised ligand; 1 µM): 94%

N[C@@H]1CCN(c2nccc(-c3cnn4ncccc34)n2)C1
remaining binding (binding; 1 µM): 100%

O=C(c1ccc(Nc2ncc(Cl)c(-c3ccc(Cl)s3)n2)cc1)N1CCC(N2CCCC2)CC1
remaining binding (binding, competition with immobilised ligand; 1 µM): 90%

CCN1CCN(Cc2ccc(C(=O)Nc3ccc(C)c(Oc4ccc5c(c4)CC(=O)N5)c3)cc2C(F)(F)F)CC1
remaining binding (binding, competition with immobilised ligand; 1 µM): 93%

CNC(=O)[C@@H]1CC[C@@H](n2c(-c3ccc4cnccc4c3)nc3ccc(C(=O)NCc4cccc(C(N)=O)c4)cc32)C1
remaining binding (binding, competition with immobilised ligand; 1 µM): 100%

CN(C)c1nccc(-c2cnc3ncccn23)n1
remaining binding (binding; 1 µM): 39%

O=C(NCCCN1CCOCC1)c1ccc(Nc2ncc(Cl)c(-c3ccc(Cl)s3)n2)cc1
remaining binding (binding, competition with immobilised ligand; 1 µM): 100%

F[C@@H]1CCN(c2nccc(-c3cnn4ncccc34)n2)C1
remaining binding (binding; 1 µM): 100%

O=C(c1ccc(Nc2ncc(Cl)c(-c3cc4ccccc4s3)n2)cc1)N1CCC(N2CCCC2)CC1
remaining binding (binding, competition with immobilised ligand; 1 µM): 87%

C[C@@]1(Cc2ccc(C#N)cc2)C(=O)N(c2cc(Cl)cc(Cl)c2)c2ncc(C(=O)NC3(c4nc(C5CCC5)no4)CC3)n21
remaining binding (cell-free assay, competition with immobilised ligand; 1 µM): 95%

CC(C)(C)c1ccc(-c2nc(CBr)nn2-c2cccc(O)c2)cc1
remaining binding (cell-free assay, competition with immobilised ligand; 10 µM): 94%

CN(CCCC(F)(F)F)c1nccc(-c2cnn3ncccc23)n1
remaining binding (binding; 1 µM): 100%

CCCCN(CCCC)C(=O)CN1C[C@H](c2cc(OC)c3c(c2)OCO3)[C@@H](C(=O)O)[C@@H]1CC(C)(C)CCC
remaining binding (cell-free assay, competition with immobilised ligand; 1 µM): 76.9%

C[C@@H]1CCN(c2nccc(-c3cnn4ncccc34)n2)C1
remaining binding (binding; 1 µM): 58%

NS(=O)(=O)c1cc(NC(=O)Cc2ccccc2)ccc1Oc1cccc(Cl)c1
remaining binding (cell-free assay, competition with immobilised ligand; 1 µM): 77%

CN(c1nccc(-c2cnn3ncccc23)n1)C1CC1
remaining binding (binding; 1 µM): 100%

N#Cc1ccc(Nc2ccc3[nH]c(=O)[nH]c3c2)c(Cl)c1
remaining binding (cell-free assay, competition with immobilised ligand; 1 µM): 92%

N#Cc1ccccc1CSc1nnc2c(n1)[nH]c1ccccc12
remaining binding (binding, competition with immobilised ligand; 10 µM): 100%

FC(F)(F)c1ccc2c(c1)nc(-c1cccnc1)n2C1CC1
remaining binding (cell-free assay, competition with immobilised ligand; 1 µM): 92%

CN(C)c1ncc(F)c(-c2cnn3ncccc23)n1
remaining binding (binding; 1 µM): 90%

C[C@H](c1cccc(C#N)c1)n1cc(Cl)cc(C(N)=O)c1=N
remaining binding (cell-free assay, competition with immobilised ligand; 1 µM): 98%

Nc1ncc2c(n1)-c1c([nH]c3ccc(C#CC4CC4)cc13)CCCC2
remaining binding (binding, competition with immobilised ligand; 1 µM): 77%

O=C(Nc1cccnn1)N1CCC(=Cc2cccc(Oc3ccc(C(F)(F)F)cn3)c2)CC1
remaining binding (cell-free assay, competition with immobilised ligand; 1 µM): 100%

O=C(NCC1CCOCC1)c1n[nH]cc1NC(=O)c1c(F)cccc1F
remaining binding (binding, competition with immobilised ligand; 1 µM): 100%
